EBNA-1 inh: blocks EBNA-1 binding to DNA; EBNA-1 DNA binding, fluorescence polarization; inhibition, % at 14.8 µM; hit rate 0.34% among 300,000; AID 1950; in the data active = inhibition above about 28%
HNF4A DNA FP: change in binding of human HNF4 alpha to DNA. hit rate 0.3% among 360,000. P41235. activity change, % at 10 µM. AID 1224865. HNF4a-FITC DNA binding, fluorescence polarization, 1 h; in the data active = activity change above about 30%, passing the limit was not always enough
CSN deneddyl inh: CSN deneddylation inhibition | Q92905 | Purified CSN, SCF-Nedd8-OG deneddylation, fluorescence polarization | inhibition, % at 12.5 µM | hit rate 0.38% among 360,000;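 active = pattern-corrected inhibition above about 35%, with an unprinted fluorescence ratio check between 0.5 and 1.5, limit read from the data, passing the limit was not always enough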
Target sequence (Q92905 whole entry, looked up, one chain of several): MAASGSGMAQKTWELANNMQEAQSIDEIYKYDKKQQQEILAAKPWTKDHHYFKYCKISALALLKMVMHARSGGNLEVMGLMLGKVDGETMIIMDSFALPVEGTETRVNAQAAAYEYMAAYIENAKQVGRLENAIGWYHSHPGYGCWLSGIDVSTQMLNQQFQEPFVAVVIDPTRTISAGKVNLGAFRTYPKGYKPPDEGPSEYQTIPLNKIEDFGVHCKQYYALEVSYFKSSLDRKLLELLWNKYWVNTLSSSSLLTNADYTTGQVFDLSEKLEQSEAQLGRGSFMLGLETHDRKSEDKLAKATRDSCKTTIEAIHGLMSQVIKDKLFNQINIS
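Assay system: purified human Csn5 enzyme expressed in HEK293T cells; Input: 0.24 nM Csn5 enzyme, final concentration; Reagent: 10 nM SCFSkp2-Nedd8OG; Compound dosing: 12.5 µM single point; Times: reaction 90 min, room temperature; Technique: fluorescence polarization readout.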
LANA-H2A inh: blocks KSHV LANA binding to histone H2A/H2B; hit rate 0.6% among 320,000; Q9QR71; inhibition, % (no concentration beside the values); cell-free LANA-H2A/H2B peptide, fluorescence polarization; AID 2629; in the data active = inhibition mostly above about 10%, no sharp cut-off; inactive = mostly below about 6.7%
ZTA counter: counter-screen for EBNA-1 inhibitors: inhibitors of Epstein-Barr virus ZTA; P03206; ZTA-DNA binding, fluorescence polarization; inhibition, % at 11 µM; hit rate 0.15% among 320,000; AID 2234; in the data active = inhibition above about 33%
Target sequence (P03206 whole entry, looked up): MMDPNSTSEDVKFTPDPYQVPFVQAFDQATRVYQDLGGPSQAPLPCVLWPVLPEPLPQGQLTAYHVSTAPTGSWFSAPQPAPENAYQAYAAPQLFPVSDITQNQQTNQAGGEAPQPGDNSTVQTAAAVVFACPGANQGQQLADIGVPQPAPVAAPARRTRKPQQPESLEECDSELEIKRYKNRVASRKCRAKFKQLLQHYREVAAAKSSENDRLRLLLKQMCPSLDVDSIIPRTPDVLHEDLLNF
Bfl-1 A1 inh: inhibitors of the anti-apoptotic protein A1, read as caspase activation. MEF A1-2A-BIM cells, Caspase-Glo 3/7 luminescence, 3 h; percent of clofoctol response, vehicle zero. caspase activation, % (no concentration beside the values). hit rate 0.066% among 330,000;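 active = over half of replicate activation scores above 10%, or exactly half above 10 with the replicate mean above 10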
Large screens that a line does not name were inactive; ! = not confirmed by another sample. Rows were chosen to be rich in hits. Some 1.5% of all compounds tested hit in one or more screens of this group.

Cc1cc(C)n2c(NC3CCCCC3)c(CC(C)C)nc2n1	HNF4A DNA FP 108 (no result: EBNA-1 inh, LANA-H2A inh, ZTA counter, Bfl-1 A1 inh)
COc1ccc(NC(=O)c2ccccc2NS(C)(=O)=O)cc1OC	none
CCOC(=O)Cn1nc(-c2ccc(Cl)cc2)cc1N	CSN deneddyl inh 49
CCN(Cc1nc2cc(Cl)ccc2c(=O)[nH]1)C(=O)c1cccc(OCc2c(C)noc2C)c1	LANA-H2A inh 90.9 (no result: EBNA-1 inh)
COc1ccc(C(=O)N2CCOC2CNC(=O)C(=O)NCc2ccco2)cc1 (stereo not drawn)	LANA-H2A inh active
CSCCCc1cn([C@@H](CO)C(=O)NCCCCCCCCCCC(=O)N2CCNCC2)nn1	Bfl-1 A1 inh inconclusive
COc1ccc(C2C(C(C)=O)=C(O)C(=O)N2CCCn2ccnc2)cc1OC (stereo not drawn)	none
COc1ccc(C(N)c2csc(Nc3ccc(C(=O)NCCCO)cn3)n2)cc1 (stereo not drawn)	none (no result: EBNA-1 inh, LANA-H2A inh, ZTA counter, Bfl-1 A1 inh)
O=C1CC(c2c[nH]c3ccccc23)C(=O)N1 (stereo not drawn)	LANA-H2A inh 30.3
COc1ccc2c(=O)c(-c3cnn(-c4ccccc4)c3)c(C)oc2c1	LANA-H2A inh 22
CCN1C(=O)/C(=C/C=C2/Sc3ccccc3N2CCO)SC1=S	HNF4A DNA FP 36.2
O=c1cc(-c2ccco2)oc2c1ccc1ccccc12	CSN deneddyl inh 39
Cc1cccc(C)c1NC(=O)C1CCCCN1C (stereo not drawn)	LANA-H2A inh 24.7!
O=C(Nc1ccc(Oc2c(F)c(F)c(F)c(F)c2F)cc1)OC1CCN2Cc3ccccc3N=C12 (stereo not drawn)	LANA-H2A inh 15
Cc1ccc(Nc2nnc(SC3CCOC3=O)s2)cc1 (stereo not drawn)	none
CC(=O)Nc1ccc(N=Nc2ccc(O)cc2)cc1	none
NC(Cc1ccccc1)c1csc(Nc2nccc(C(F)(F)F)n2)n1 (stereo not drawn)	none (no result: EBNA-1 inh, LANA-H2A inh, ZTA counter, Bfl-1 A1 inh)
CC(C)CC(NC(=O)C(NC(=O)OC(C)(C)C)C(C)C)C(=O)NC(CCC(=O)OCc1ccccc1)C(N)=O (stereo not drawn)	LANA-H2A inh 21.0!
CC(C)NCC(O)COc1ccc2c(c1)CCC2 (stereo not drawn)	none
CCOCCCn1c(=NC(=O)c2cccs2)c(C#N)cc2c(=O)n3cccc(C)c3nc21	LANA-H2A inh 28
CCCCN1CC(COCc2ccccc2)Oc2ccccc2S1(=O)=O (stereo not drawn)	none (no result: EBNA-1 inh, LANA-H2A inh, ZTA counter, Bfl-1 A1 inh)
NC(=O)c1[nH]cnc1N	none
Cc1c(C(=O)O)sc2nc3n(c(=O)c12)CCCCC3	none
O=C(Nc1ccccc1C(=O)N1CCCCC1)c1cc(F)c(F)cc1Cl	none
COC(=O)c1ccc(=O)c2nc3/c(=C/O)c(O)cc(=O)c3[nH]c12	EBNA-1 inh 103
Cc1c(N=C2N=C(NC(=O)c3ccc(F)cc3)c3ccccc32)c(=O)n(-c2ccccc2)n1C	HNF4A DNA FP 75
C=CCN=C1S/C(=C\c2ccc(N(C)C)cc2)C(=O)N1CC=C	HNF4A DNA FP 36, LANA-H2A inh 16
O=C(Nc1ccnn1C1CCN(Cc2ccc(CO)o2)CC1)c1cccc(F)c1	none (no result: EBNA-1 inh, LANA-H2A inh, ZTA counter, Bfl-1 A1 inh)
CC1CN(S(=O)(=O)c2cc(C(=O)N(C)Cc3cccs3)ccc2Cl)CC(C)O1 (stereo not drawn)	none (no result: EBNA-1 inh, ZTA counter)
Cc1ccc(NC(=O)CN2C(=O)C(=O)N(C3CCCC3)C2=O)c(Cl)c1	none (no result: EBNA-1 inh)
O=c1cc(-c2ccncc2)oc2c1ccc1ccccc12	none
CCOC(=O)N1CCN(C(=O)COc2cc(=O)n(CC)c3ccccc23)CC1	none
NCCC1CCCC(CCN)N1 (stereo not drawn)	EBNA-1 inh active, ZTA counter active
CCCCN1CCCCC1(C)C(=O)NCc1ccc2c(c1)OCO2 (stereo not drawn)	none (no result: EBNA-1 inh, LANA-H2A inh, ZTA counter, Bfl-1 A1 inh)
CCN=C1SC(C(=O)Nc2ccc(Cl)c(Cl)c2)CC(=O)N1CC (stereo not drawn)	CSN deneddyl inh 79.1
O=C(O)CCCN1C(=O)/C(=C\c2ccccc2OCc2ccccc2)SC1=S	HNF4A DNA FP 51
CC(C)CSC1=NSC2=NC(=O)/C(=C\c3coc4ccccc4c3=O)C(=N)N12	LANA-H2A inh 60
CCC(=O)N1CCc2cc(S(=O)(=O)N3CCN(c4ccccc4)CC3)ccc21	none
O=C(COC(=O)CCNS(=O)(=O)c1ccc(Cl)cc1)Nc1ccccc1OC(F)F	HNF4A DNA FP 40.0 (no result: EBNA-1 inh, LANA-H2A inh, ZTA counter, Bfl-1 A1 inh)
O=C(/C=C/Nc1ccccc1)c1ccc(Cl)cc1Cl	LANA-H2A inh 5.1
CC(Oc1ccc(Cl)cc1Cl)C(=O)Nc1ccncc1 (stereo not drawn)	CSN deneddyl inh 48
CCn1c(C)cc(/C=C2/SC(=S)NC2=O)c1C	none
Cc1cc(C)c2nc3sc(=Cc4ccc(-c5ccccc5C(=O)O)o4)c(=O)n3c2c1	CSN deneddyl inh 142 (no result: EBNA-1 inh, LANA-H2A inh, ZTA counter, Bfl-1 A1 inh)
COc1cc(C(=O)NNC(=O)NC2CCCCC2)cc(OC)c1OC	LANA-H2A inh 14
CCC(C)NCCOc1ccc(C(C)(C)c2ccccc2)cc1 (stereo not drawn)	LANA-H2A inh 13.6
CC(Sc1ccsc1[N+](=O)[O-])C(=O)NCc1ccccc1 (stereo not drawn)	LANA-H2A inh 22 (no result: HNF4A DNA FP, CSN deneddyl inh)
CCCc1cc(C(=O)Nc2ccc(CC)cc2)no1	none
O=CN(Cc1nc2ccccc2[nH]1)c1ccc(C(=O)O)cc1	none (no result: EBNA-1 inh, LANA-H2A inh, ZTA counter, Bfl-1 A1 inh)
CCOC(=O)[C@]12CCC=C1N(Cc1ccc(Cl)cc1Cl)C(=O)[C@H](CC(=O)N1CCOCC1)C2	none (no result: EBNA-1 inh, LANA-H2A inh, ZTA counter, Bfl-1 A1 inh)
Cc1cc(Cl)cc(C)c1OCCOCCNCc1ccccc1	none
O=C(NCC(=O)N(c1cccnc1)C(C(=O)NC1CCCCC1)c1cccnc1)c1ccco1 (stereo not drawn)	LANA-H2A inh 14
O=C(Nc1cc(-c2ccccc2)nn1C1CCCCC1)c1ccc(Cl)cc1	none (no result: EBNA-1 inh, ZTA counter)
OC[C@@H]1CN(Cc2ccc(Cl)cc2)C[C@H](n2cnc3c(N4CCCC4)ncnc32)O1	none (no result: EBNA-1 inh, LANA-H2A inh, ZTA counter, Bfl-1 A1 inh)
CN1C(C(=O)Nc2ccccn2)=C(O)c2sccc2S1(=O)=O	LANA-H2A inh 39.4!
CCc1ccccc1NC(=O)CN1CCN(C(=O)CNC(=O)c2ccc(N3CCCC3=O)cc2)CC1	none (no result: EBNA-1 inh)
Cc1ccc2nc(-c3ccccn3)c(Nc3ccccc3C)n2c1	HNF4A DNA FP 39
O=C1CCCCC1Sc1nnc(Nc2ccccc2)s1 (stereo not drawn)	CSN deneddyl inh 45.2
CC(C)(C)c1ccc2c(c1)OC(C(=O)N/N=C\c1ccncc1)CO2 (stereo not drawn)	none
Nc1ncc(S(=O)(=O)c2ccc([N+](=O)[O-])cc2)s1	none (no result: EBNA-1 inh, LANA-H2A inh, ZTA counter, Bfl-1 A1 inh)
Cc1cccc(NC(=O)c2ccc(NCCc3ccccc3)c([N+](=O)[O-])c2)c1	CSN deneddyl inh 89.4
CCCCCCn1c(SCC(=O)NC2CCS(=O)(=O)C2)nc2ccccc2c1=O (stereo not drawn)	none (no result: EBNA-1 inh, LANA-H2A inh, ZTA counter, Bfl-1 A1 inh)
Cc1c(C(=O)O)sc2nc3n(c(=O)c12)CCC(C)CC3 (stereo not drawn)	LANA-H2A inh 20.1
C#CCOCCOCCOCCNc1nc(N2CCN(C(=O)CCCCCCCCCCNC(=O)[C@H](CCCCN)n3cc(CCO)nn3)CC2)nc(N2CCN(C(=O)CCCCCCCCCCNC(=O)[C@H](CCCCN)n3cc(CCO)nn3)CC2)n1	CSN deneddyl inh 103.6
COc1cccc2cc(C(=O)N3CC(C)OC(C)C3)c(=O)oc12 (stereo not drawn)	none
